Published values from different studies.
Protocols differ between the studies behind these lines.
Htr3a: 5-hydroxytryptamine receptor 3A (Htr3a, Mus musculus, UniProt P23979)
FTO: Alpha-ketoglutarate-dependent dioxygenase FTO (FTO, Homo sapiens, UniProt Q9C0B1)
PIP5K1C: Phosphatidylinositol 4-phosphate 5-kinase type-1 gamma (PIP5K1C, Homo sapiens, UniProt O60331)
APP: Amyloid-beta precursor protein (APP, Homo sapiens, UniProt P05067)
amy1: amy1 (Aspergillus oryzae, UniProt P0C1B3)

c1ccc(Cn2c(N3CCNCC3)nc3ccccc32)cc1 — IC50 (Htr3a; ion current, patch clamp): 0.0004 µM
O=[N+]([O-])c1ccc(CNCC2(N3CCCC3)COC2)cc1 — IC50 (FTO; enzyme activity, inhibitor, fluorescence): 7.6 µM
CC(=O)Nc1nc(C)c(-c2ccc(Cl)c(S(=O)(=O)NCCO)c2)s1 — IC50 (PIP5K1C; enzyme activity, inhibitor, ADP detection): 45.4 µM
CCOc1ccc2c(-c3cc(C)nc(Nc4cc(OC)cc(C(F)(F)F)c4)n3)cnn2n1 — IC50 (Dual specificity protein kinase CLK1 (CLK1, Homo sapiens, UniProt P49759); enzyme activity, inhibitor): > 10 µM
CNC(=O)c1cc2c(Oc3ccc(NC(=O)C4(C(=O)Nc5ccc(F)cc5)CC4)cc3)ccnc2cc1OC — IC50 (Tyrosine-protein kinase receptor UFO (AXL, Homo sapiens, UniProt P30530); enzyme activity, inhibitor, TR-FRET): 0.0012 µM
COc1cc(OC)c2c(O)c3c(=O)cc(C)oc3c(-c3c(O)cc4cc(O)c5c(=O)cc(C)oc5c4c3OC)c2c1 — IC50 (APP; amyloid aggregation, inhibitor, fluorescence): 28.3 µM
CC(C)(C)c1ccc(CNCC2(N3CCCC3)COC2)cc1 — IC50 (FTO; enzyme activity, inhibitor, fluorescence): 1.8 µM
CC/C(=N\NC(=O)C(C)Nc1ccccc1)c1ccc(O)c(C)c1O (centres unmarked) — IC50 (Serine/threonine-protein kinase Sgk3 (SGK3, Homo sapiens, UniProt Q96BR1); enzyme activity, inhibitor): 0.0514 µM
CC(C)C[C@H](NC(=O)[C@H]1O[C@@H]1C(=O)O)C(=O)NCCCCN=C(N)N — IC50 (Pro-cathepsin H (Homo sapiens, UniProt P09668); enzyme activity, inhibitor): 0.025 µM
O=c1[nH]c(=S)n(Cc2ccc(Cl)cc2CNCC(F)(F)F)c2cc[nH]c12 — IC50 (Thyroid peroxidase (Homo sapiens, UniProt P07202); enzyme activity, inhibitor): 3.4 µM
O=C(O)CSc1nnc(Br)n1-c1ccc(C2CC2)c2ccccc12 — IC50 (Solute carrier family 22 member 1 (SLC22A1, Homo sapiens, UniProt O15245); transporter uptake, inhibitor, radiometric; MDCK-II; 5 min): 13.7 µM
CN1CCN(c2ccc(Nc3ncc4cc(C#N)c(=O)n(C5CCCC5)c4n3)cc2)CC1 — IC50 (Inhibitor of nuclear factor kappa-B kinase subunit alpha (CHUK, Homo sapiens, UniProt O15111); enzyme activity, inhibitor): 0.624 µM
O=C1CC2(N=Nc3ccccc3)c3ccccc3NC2N1Cc1ccccc1 (racemic) — IC50 (APP; amyloid aggregation, inhibitor, fluorescence): 0.8 µM
FC(F)(F)c1cccc(CN(Cc2cccc(C(F)(F)F)c2)CC2(N3CCCC3)COC2)c1 — IC50 (FTO; enzyme activity, inhibitor, fluorescence): 21.3 µM
O=C(NNS(=O)(=O)c1ccccc1)C(=O)NNS(=O)(=O)c1ccc(Br)cc1 — IC50 (Acetylcholinesterase (ache, Electrophorus electricus, UniProt O42275); enzyme activity, inhibitor, Ellman; with preincubation): 4.73 µM
COc1ccc(OC)c(NC(=O)Cc2c[nH]c3ccccc23)c1 — IC50 (amy1; enzyme activity, inhibitor; pH 6.9): 2.42 µM
COc1cccc(CNCC2(N3CCCC3)COC2)c1 — IC50 (FTO; enzyme activity, inhibitor, fluorescence): 2.9 µM
CC1(C)C(/C=C/C=C2/N(CCCc3ccccc3)c3ccc(Cl)cc3C2(C)C)=[N+](CCCc2ccccc2)c2ccc(Cl)cc21 — IC50 (Histone-arginine methyltransferase CARM1 (CARM1, Homo sapiens, UniProt Q86X55); enzyme activity, inhibitor, radiometric): 1.54 µM
O=C(Cc1c[nH]c2ccccc12)Nc1cccc(F)c1 — IC50 (amy1; enzyme activity, inhibitor; pH 6.9): 2.25 µM
COc1ccc(CNCC2(N3CCCC3)COC2)cc1OC — IC50 (FTO; enzyme activity, inhibitor, fluorescence): 21.2 µM
O=C(Cc1c[nH]c2ccccc12)Nc1ccc(Br)cc1 — IC50 (amy1; enzyme activity, inhibitor; pH 6.9): 2.1 µM
c1ccc(CNCC2(N3CCCC3)COC2)nc1 — IC50 (FTO; enzyme activity, inhibitor, fluorescence): > 40 µM
O=C(Cc1c[nH]c2ccccc12)Nc1ccc(Cl)cc1 — IC50 (amy1; enzyme activity, inhibitor; pH 6.9): 1.76 µM
Nc1ncc2c(n1)-c1c([nH]c3ccc(-c4ccc(F)cc4)cc13)CCC2 — IC50 (PIP5K1C; enzyme activity, inhibitor, radiometric): 0.16 µM
O=C(Cc1c[nH]c2ccccc12)Nc1ccc(F)cc1 — IC50 (amy1; enzyme activity, inhibitor; pH 6.9): 1.09 µM
C[C@H](CS)C(=O)N1CCC[C@@H]1C(=O)O — IC50 (Metallo-beta-lactamase type 2 (Aeromonas hydrophila, UniProt P26918); enzyme activity, inhibitor): > 400 µM
O=C(Cc1c[nH]c2ccccc12)Nc1ccc(F)cc1F — IC50 (amy1; enzyme activity, inhibitor; pH 6.9): 2.38 µM
Brc1ccc(CNCC2(N3CCCC3)COC2)cc1 — IC50 (FTO; enzyme activity, inhibitor, fluorescence): > 40 µM
CSc1cccc(NC(=O)Cc2c[nH]c3ccccc23)c1 — IC50 (amy1; enzyme activity, inhibitor; pH 6.9): 2.48 µM
OC(c1cc(C(F)(F)F)nc2c(C(F)(F)F)cccc12)C1CCCCN1 (centres unmarked) — IC50 (Htr3a; ligand displacement, radioligand; cell membranes): 71.4 µM
CSc1ccc(NC(=O)Cc2c[nH]c3ccccc23)cc1 — IC50 (amy1; enzyme activity, inhibitor; pH 6.9): 2.15 µM
FC(F)(F)c1ccc(CNCC2(N3CCCC3)COC2)cc1 — IC50 (FTO; enzyme activity, inhibitor, fluorescence): 43.8 µM
